Data published in ChEMBL document CHEMBL2093137, “WHO-TDR NTD Screening”.
Converted amounts (≈) assume the structure as drawn.

Key:
Brugia malayi = experiment: WHO-TDR: Lymphatic Filariasis; format: functional; parameters: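 tested at 10 µM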
In short: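 The screening set was a 10,000-compound diverse library from Life Chemicals, filtered for drug-likeness and for reactive groups. It was run against Brugia malayi microfilariae as whole organisms, using previously published standard procedures. Reference drugs acted as positive controls, and activity is reported both as percent inhibition and as IC50.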

[1] = WHO-TDR: Cytotoxicity; format: toxicity, cell-based; settings: human, MRC5 cells
Schistosoma mansoni = experiment: WHO-TDR: Schistosomiasis; format: functional; parameters: concentration or dose not given beside the values
In short: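 Percent inhibition and IC50 describe activity against whole Schistosoma mansoni worms of the Puerto Rican strain, tested as larvae and/or adults. The compounds screened were a diverse set of 10,000 from Life Chemicals, filtered for drug-likeness and reactive groups. Testing followed previously published standard procedures, with a reference drug as positive control.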

Trypanosoma cruzi = experiment: WHO-TDR: Chagas disease; format: functional, organism-based, Homo sapiens; settings: MRC5
In short: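 Each IC50 reflects antiparasitic potency against intracellular amastigotes of Trypanosoma cruzi Tulahuen CL2 beta-galactosidase strain. These were cultured in MRC-5SV2 human lung fibroblasts and exposed to a 10,000-compound diverse Life Chemicals library screened according to published standard procedures with a reference drug as positive control.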

Plasmodium falciparum K1 = experiment: WHO-TDR: Malaria; format: functional, organism-based, Homo sapiens; settings: Erythrocyte
In short: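 This whole-organism screen covered 10,000 drug-likeness-filtered and reactive-group-filtered compounds from Life Chemicals. The target was the Plasmodium falciparum K1 strain in human red blood cells, and the readout was antiplasmodial IC50.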

[2] = system: Trypanosoma brucei brucei; experiment: WHO-TDR: Human African Trypanosomiasis (HAT); format: functional, organism-based; settings: Squib-427
In short: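 Screening used a 10,000-compound diverse library supplied by Life Chemicals and filtered for drug-likeness and reactive groups. Whole bloodstream-form parasites of Trypanosoma brucei Squib 427 strain were assayed according to previously published standard procedures, with reference drugs as positive controls. The reported measure is IC50, reflecting antiparasitic potency.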

Onchocerca ochengi = experiment: WHO-TDR: Onchocerciasis; format: functional; parameters: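 at 12.5 µM on microfilariae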
In short: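 Percent inhibition and IC50 describe activity against microfilariae of Onchocerca ochengi or Onchocerca lienalis, used as animal-pathogen substitutes for the human parasite. The compounds tested made up a 10,000-member diverse library from Life Chemicals.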

Leishmania infantum = experiment: WHO-TDR: Leishmaniasis; format: functional, organism-based, Mus musculus; settings: Macrophage
In short: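 The screened collection came from Life Chemicals: 10,000 diverse compounds selected after filtering for drug-likeness and reactive groups. Each was tested in a whole-organism assay against Leishmania infantum MHOM/MA(BE)/67 amastigotes inside murine peritoneal macrophages, using previously published standard procedures and a reference drug as positive control. Results are IC50 values for antiparasitic potency.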

Row | IC50 (Plasmodium falciparum K1) [µg/mL] | IC50 [2] [µg/mL] | IC50 (Leishmania infantum) [µg/mL] | SMILES | % Inhibition (Brugia malayi) [%] | IC50 [1] [µg/mL] | % Inhibition (Schistosoma mansoni) [%] | IC50 (Trypanosoma cruzi) [µg/mL] | % Inhibition (Onchocerca ochengi) [%]
1 | > 13 | 8.57 (≈ 19.8 µM) | > 13 | O=S(=O)(CCCOc1ccc2c(c1)OCO2)NC1CCN(Cc2ccccc2)CC1 | 0 | > 13 | 16.7 | 13 (≈ 30 µM) | 100
2 | > 12.1 | > 12.1 | > 12.1 | O=S(=O)(CCCOc1ccc2c(c1)OCO2)NCCc1c[nH]c2ccccc12 | 0 | > 12.1 | 0 | 3.12 (≈ 7.74 µM) | 100
3 | > 10.7 | > 10.7 | > 10.7 | O=S(=O)(CCCOc1ccc(F)cc1)NCc1ccccc1Cl | 0 | > 10.7 | 0 | 7.84 (≈ 21.9 µM) | 100
4 | > 10.5 | > 10.5 | > 10.5 | O=S(=O)(CCCOc1ccc(F)cc1)NCCCc1ccccc1 | 0 | 10.5 (≈ 30 µM) | 0 | > 10.5 | 100
5 | > 12.2 | 3.86 (≈ 9.49 µM) | > 12.2 | O=S(=O)(CCCOc1ccc(F)cc1)NC1CCN(Cc2ccccc2)CC1 | 0 | > 12.2 | 50 | > 12.2 | 100
6 | > 12.6 | 4.04 (≈ 9.6 µM) | > 12.6 | O=C(CCCn1nc(-c2ccccc2)ccc1=O)N1CCN(c2ccccc2F)CC1 | 0 | > 12.6 | 25 | 3.81 (≈ 9.07 µM) | 100
7 | > 12.3 | > 12.3 | > 12.3 | NC(=O)c1ccc(NC(=O)CCCn2nc(-c3ccc(Cl)cc3)ccc2=O)cc1 | 0 | > 12.3 | 16.7 | > 12.3 | 100
8 | > 12.7 | > 12.7 | > 12.7 | CCOc1ccc(-c2ccc(=O)n(CCCC(=O)Nc3ccccc3SC)n2)cc1 | 0 | > 12.7 | 0 | 8.92 (≈ 21.1 µM) | 100
9 | > 12.6 | > 12.6 | > 12.6 | CCC(C(=O)Nc1cc(-c2cn3nc(OC)ccc3n2)ccc1Cl)c1ccccc1 (stereo not drawn) | 0 | > 12.6 | 0 | 8.38 (≈ 19.9 µM) | 100
10 | > 11.3 | > 11.3 | 0.366 (≈ 0.972 µM) | COc1ccc2nc(-c3ccc(F)c(NC(=O)Cc4ccccc4)c3)cn2n1 | 0 | > 11.3 | 25 | > 11.3 | 0
11 | > 12.5 | 6.95 (≈ 16.7 µM) | > 12.5 | CCC(=O)Nc1ccc(S(=O)(=O)NCCc2ccc(N3CCCC3)cc2)c(C)c1 | 0 | > 12.5 | 0 | 5.06 (≈ 12.2 µM) | 100
12 | > 10.2 | > 10.2 | > 10.2 | Cc1cc(-c2nnc(NC(=O)c3nc4ccccc4s3)o2)nn1C | 33.33 | > 10.2 | 0 | 3.72 (≈ 10.9 µM) | 100
13 | > 10.4 | > 10.4 | 0.337 (≈ 0.97 µM) | Cc1cc(-c2nnc(NC(=O)CSc3ccc(F)cc3)o2)nn1C | 33.33 | > 10.4 | 0 | > 10.4 | 0
14 | > 13.1 | 4.14 (≈ 9.49 µM) | 4.24 (≈ 9.71 µM) | Cc1cc(-c2nnc(NC(=O)C3CCCCN3S(=O)(=O)c3cccs3)o2)nn1C (stereo not drawn) | 33.33 | 4.91 (≈ 11.2 µM) | 0 | 4.26 (≈ 9.75 µM) | 100
15 | > 13.1 | > 13.1 | 0.425 (≈ 0.971 µM) | O=C(CCSc1ccccc1)NCCOc1ccc2nnc(-c3ccc(F)cc3)n2n1 | 33.33 | > 13.1 | 41.7 | > 13.1 | 0

Second part, the compound before the results:

Row | SMILES | IC50 (Plasmodium falciparum K1) [µg/mL] | IC50 [2] [µg/mL] | IC50 (Leishmania infantum) [µg/mL] | % Inhibition (Brugia malayi) [%] | IC50 [1] [µg/mL] | % Inhibition (Schistosoma mansoni) [%] | IC50 (Trypanosoma cruzi) [µg/mL] | % Inhibition (Onchocerca ochengi) [%]
16 | O=S(=O)(CCCOc1ccc(F)cc1)N1CCc2ccccc21 | > 10.1 | 3.22 (≈ 9.6 µM) | > 10.1 | 0 | > 10.1 | 0 | 3.09 (≈ 9.2 µM) | 100
17 | O=S(=O)(CCCOc1ccc(F)cc1)NCc1c(F)cccc1F | > 10.8 | > 10.8 | 0.349 (≈ 0.971 µM) | 0 | > 10.8 | 0 | 5.73 (≈ 16 µM) | 50
18 | O=C(CCCn1nc(-c2ccc(F)cc2)ccc1=O)Nc1ccc(C(F)(F)F)cc1 | > 12.6 | > 12.6 | > 12.6 | 0 | > 12.6 | 0 | > 12.6 | 100
19 | COc1ccc2nc(-c3ccc(OC)c(NC(=O)c4c(F)cccc4Cl)c3)cn2n1 | > 12.8 | > 12.8 | 0.415 (≈ 0.972 µM) | 0 | > 12.8 | 0 | > 12.8 | 0
20 | COc1ccc(CCC(=O)NCCc2ccc(N3CCCC3)cc2)cc1 | > 10.6 | > 10.6 | 0.342 (≈ 0.97 µM) | 0 | > 10.6 | 0 | > 10.6 | 0
21 | CCSc1nc(-c2ccccc2)c(NC(C)=O)s1 | > 8.35 | > 8.35 | 0.27 (≈ 0.97 µM) | 0 | > 8.35 | 0 | > 8.35 | 0
22 | CCOc1ccccc1C(=O)Nc1sc(SCC(N)=O)nc1-c1ccccc1 | > 12.4 | 3.97 (≈ 9.6 µM) | > 12.4 | 0 | > 12.4 | 0 | 7.06 (≈ 17.1 µM) | 100
23 | NC(=O)CSc1nc(-c2ccccc2)c(NC(=O)c2cc3ccccc3o2)s1 | > 12.3 | > 12.3 | > 12.3 | 33.33 | > 12.3 | 25 | > 12.3 | 100
24 | Cc1csc(NC(=O)CSc2nc(-c3ccccc3)c(N)s2)n1 | > 10.9 | > 10.9 | 0.352 (≈ 0.971 µM) | 33.33 | > 10.9 | 0 | 7.18 (≈ 19.8 µM) | 50
25 | Cc1nnc(NC(=O)CSc2nc(-c3ccccc3)c(N)s2)s1 | > 10.9 | > 10.9 | 0.353 (≈ 0.971 µM) | 33.33 | > 10.9 | 16.7 | > 10.9 | 0
26 | CC(C)CC(=O)NCCOc1ccc2nnc(-c3ccccc3)n2n1 | > 10.2 | > 10.2 | 0.33 (≈ 0.972 µM) | 33.33 | > 10.2 | 16.7 | > 10.2 | 0
